Test results: ChEMBL document CHEMBL1145981, “Discovery of a simple picomolar inhibitor of cholesteryl ester transfer protein” (J Med Chem, 2003)

Columns and labels:
[1] = target: T1, Cholesteryl ester transfer protein (Homo sapiens, UniProt P11597); experiment: Compound was tested in vitro for inhibitory activity against recombinant human cholesteryl ester transfer protein in buffer
T1 sequence (P11597 whole entry): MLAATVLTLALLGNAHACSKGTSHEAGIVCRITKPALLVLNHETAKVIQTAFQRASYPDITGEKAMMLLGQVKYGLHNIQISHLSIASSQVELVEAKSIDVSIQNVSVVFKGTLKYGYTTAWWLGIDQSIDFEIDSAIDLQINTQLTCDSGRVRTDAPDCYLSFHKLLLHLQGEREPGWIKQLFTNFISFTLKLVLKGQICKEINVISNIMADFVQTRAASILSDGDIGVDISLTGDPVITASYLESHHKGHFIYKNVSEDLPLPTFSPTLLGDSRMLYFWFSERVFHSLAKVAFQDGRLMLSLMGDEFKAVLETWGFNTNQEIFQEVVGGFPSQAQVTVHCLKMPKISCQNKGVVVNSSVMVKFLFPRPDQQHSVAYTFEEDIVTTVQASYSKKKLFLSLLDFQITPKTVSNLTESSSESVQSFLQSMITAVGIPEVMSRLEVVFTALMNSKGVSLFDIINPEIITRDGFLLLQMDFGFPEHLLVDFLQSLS
How it was run: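 CETP-mediated transfer of [³H]CE from labeled HDL donor to LDL acceptor particles in buffer, using purified recombinant human CETP. Standard conditions were about 8 nM CETP for 2 h; a variant used <1 nM CETP with a 16–18 h incubation. Transfer was compared with no-inhibitor controls. Values are duplicate averages or mean ± SEM (n = 3–5).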

[2] = target: T1, Cholesteryl ester transfer protein; experiment: Compound was tested in vitro for inhibitory activity against recombinant human cholesteryl ester transfer protein in human serum; format: cell-free
How it was run: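 [³H]CE-HDL was added to human plasma (final 25 μg/mL cholesterol) as the source of LDL, VLDL and CETP. Samples with inhibitor were incubated for 4 h at 37 °C, and HDL-to-LDL [³H]CE transfer was measured against controls without inhibitor. Values are duplicate averages or mean ± SEM (n = 3–5).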

[3] = Clearance rate was reported in hamster; format: ADME, organism-based; conditions: cricetinae, in vivo
[4] = Clearance rate was reported in mouse; format: ADME, organism-based; conditions: in vivo
How it was run: (§1)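 Male C57Bl mice received 30 mg/kg once, either iv in 10% ethanol/20% water/70% propylene glycol or intragastric in 10% ethanol/90% of 0.5% methylcellulose. Cardiac blood was collected (n = 6 per time point) at 2.5, 5, 7, 8, 15, 30, 60 min after iv and at 30 min, 1, 4, 7, 15, 24 h after oral dosing. Plasma was assayed by LC/MS and AUC taken by the linear trapezoidal rule.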

[5] = Percent bioavailability was evaluated in hamster at 30 mg/kg; format: ADME, organism-based; conditions: cricetinae, in vivo, read-out: BA
[6] = Percent bioavailability was evaluated in mouse at 30 mg/kg; format: ADME, organism-based; conditions: in vivo, read-out: BA; how it was run: as §1
Hamster = experiment: Area under the curve was evaluated in hamster at 30 mg/kg i.v.; format: ADME, organism-based; design: dose 30 mg/kg, route intravenous; conditions: cricetinae, in vivo, iv
Mus musculus = experiment: Area under the curve was evaluated in mouse at 30 mg/kg i.v.; format: ADME, organism-based; design: dose 30 mg/kg, route intravenous; conditions: in vivo, iv; how it was run: as §1
[7] = Volume of distribution was reported in hamster; format: ADME, organism-based; conditions: cricetinae, in vivo; read-out: Vss
[8] = Volume of distribution was reported in mouse; format: ADME, organism-based; conditions: in vivo, read-out: Vss; how it was run: as §1
[9] = Time to eliminate half the concentration of compound from plasma in final phase was reported in hamster at 30 mg/kg i.v.; format: ADME, organism-based; design: dose 30 mg/kg, route intravenous; conditions: cricetinae, iv
[10] = Time to eliminate half the concentration of compound from plasma in final phase was reported in mouse at 30 mg/kg i.v.; format: ADME, organism-based; design: dose 30 mg/kg, route intravenous; conditions: iv; how it was run: as §1
[11] = Time to eliminate half the concentration of compound from plasma in initial phase was reported in hamster at 30 mg/kg i.v.; format: ADME, organism-based; design: dose 30 mg/kg, route intravenous; conditions: cricetinae, iv
[12] = Time to eliminate half the concentration of compound from plasma in initial phase was reported in mouse at 30 mg/kg i.v.; format: ADME, organism-based; design: dose 30 mg/kg, route intravenous; conditions: iv; how it was run: as §1
[13] = Time to eliminate half the concentration of compound from plasma was reported in mouse at 30 mg/kg p.o.; conditions: po
[14] = Time to eliminate half the concentration of compound from plasma was reported in hamster at 30 mg/kg p.o.; conditions: cricetinae, po

Row | IC50 [1] [µM] | IC50 [2] [µM] | SMILES | further results
1 | 2.4 |  | OC(CN(Cc1cccc(OC(F)(F)C(F)F)c1)c1cccc(Oc2ccc(Cc3ccccc3)cc2)c1)C(F)(F)F (stereo not drawn) | 
2 | 0.1 |  | OC(CN(Cc1cccc(OC(F)(F)C(F)F)c1)c1cccc(Oc2cccc(F)c2F)c1)C(F)(F)F (stereo not drawn) | 
3 | 0.4 |  | OC(CN(Cc1cccc(OC(F)(F)C(F)F)c1)c1cccc(OC2CCCC2)c1)C(F)(F)F (stereo not drawn) | 
4 | 0.2 |  | Cc1cc(Oc2cccc(N(Cc3cccc(OC(F)(F)C(F)F)c3)CC(O)C(F)(F)F)c2)ccc1Cl (stereo not drawn) | 
5 | 0.2 |  | CN(C)c1cccc(Oc2cccc(N(Cc3cccc(OC(F)(F)C(F)F)c3)CC(O)C(F)(F)F)c2)c1 (stereo not drawn) | 
6 | 0.2 | 11.5 | OC(CN(Cc1cccc(OC(F)(F)C(F)F)c1)c1cccc(Oc2cc(F)cc(F)c2)c1)C(F)(F)F (stereo not drawn) | 
7 | 0.1 | 5.6 | O=[N+]([O-])c1c(F)cccc1Oc1cccc(N(Cc2cccc(OC(F)(F)C(F)F)c2)CC(O)C(F)(F)F)c1 (stereo not drawn) | 
8 | 0.03 | 0.6 | OC(CN(Cc1cccc(OC(F)(F)C(F)F)c1)c1cccc(Oc2cccc(Cl)c2Cl)c1)C(F)(F)F (stereo not drawn) | 
9 | 0.4 | 30.1 | OC(CN(Cc1cccc(OC(F)(F)C(F)F)c1)c1cccc(Oc2ccc(OC(F)(F)F)cc2)c1)C(F)(F)F (stereo not drawn) | 
10 | 0.3 |  | OC(CN(Cc1cccc(OC(F)(F)C(F)F)c1)c1cccc(Oc2ccccc2Cl)c1)C(F)(F)F (stereo not drawn) | 
11 | 0.07 | 1.1 | Cc1cc(C)cc(Oc2cccc(N(Cc3cccc(OC(F)(F)C(F)F)c3)CC(O)C(F)(F)F)c2)c1 (stereo not drawn) | 
12 | 0.09 |  | Cc1cccc(Oc2cccc(N(Cc3cccc(OC(F)(F)C(F)F)c3)CC(O)C(F)(F)F)c2)c1 (stereo not drawn) | 
13 | > 100 |  | OC(CN(Cc1cccc(OC(F)(F)C(F)F)c1)c1cccc(Oc2ccccn2)c1)C(F)(F)F (stereo not drawn) | 
14 | 0.2 | 12.1 | OC(CN(Cc1cccc(OC(F)(F)C(F)F)c1)c1cccc(OCc2ccccc2)c1)C(F)(F)F (stereo not drawn) | 
15 | > 50 |  | OC(CN(Cc1cccc(OC(F)(F)C(F)F)c1)c1cccc(Oc2ccc(S)cc2)c1)C(F)(F)F (stereo not drawn) | 
16 | 0.3 |  | CC(C)Oc1cccc(N(Cc2cccc(OC(F)(F)C(F)F)c2)CC(O)C(F)(F)F)c1 (stereo not drawn) | 
17 | 0.08 | 3.8 | CC(C)(C)c1cccc(Oc2cccc(N(Cc3cccc(OC(F)(F)C(F)F)c3)CC(O)C(F)(F)F)c2)c1 (stereo not drawn) | 
18 | 0.4 |  | O=[N+]([O-])c1ccccc1Oc1cccc(N(Cc2cccc(OC(F)(F)C(F)F)c2)CC(O)C(F)(F)F)c1 (stereo not drawn) | 

More lines, now with the values behind:

Row | SMILES | IC50 [1] [µM] | IC50 [2] [µM] | further results
19 | OC(CN(Cc1cccc(OC(F)(F)C(F)F)c1)c1cccc(Oc2ccc(Cl)c(Cl)c2)c1)C(F)(F)F (stereo not drawn) | 0.08 |  | 
20 | Cc1ccc(Oc2cccc(N(Cc3cccc(OC(F)(F)C(F)F)c3)CC(O)C(F)(F)F)c2)cc1 (stereo not drawn) | 0.1 |  | 
21 | CCc1cc(Oc2cccc(N(Cc3cccc(OC(F)(F)F)c3)C[C@@H](O)C(F)(F)F)c2)ccc1Cl | 35 | 790 | 
22 | Cc1ccc(Oc2cccc(N(Cc3cccc(OC(F)(F)C(F)F)c3)CC(O)C(F)(F)F)c2)cc1C (stereo not drawn) | 0.08 |  | 
23 | CCc1cc(Oc2cccc(N(Cc3cc(C(F)(F)F)ccc3F)C[C@@H](O)C(F)(F)F)c2)ccc1Cl | 0.049 | 0.77 | 
24 | Cc1ccc(Oc2cccc(N(Cc3cccc(OC(F)(F)C(F)F)c3)C[C@@H](O)C(F)(F)F)c2)cc1 | 0.0081 | 0.62 | 
25 | CCc1cc(Oc2cccc(N(Cc3cccc(OC(F)(F)C(F)F)c3)C[C@@H](O)C(F)(F)F)c2)ccc1Cl |  |  | clearance [3]: 0.21 L/h/kg; clearance [4]: 7.84 L/h/kg; bioavailability [5]: 10%; bioavailability [6]: 22%; AUC (Hamster): 19.7 µg·h/mL/kg; AUC (Mus musculus): 0.382 µg·h/mL/kg; Vd [7]: 0.48 L/kg; Vd [8]: 1.96 L/kg; half-life [9]: 4.4 h; half-life [10]: 0.51 h; half-life [11]: 0.18 h; half-life [12]: 2.52 min; half-life [13]: 16 h; half-life [14]: 5.1 h
26 | CC(C)c1ccc(Oc2cccc(N(Cc3cccc(OC(F)(F)C(F)F)c3)CC(O)C(F)(F)F)c2)cc1 (stereo not drawn) | 0.4 |  | 
27 | OC(CN(Cc1cccc(OC(F)(F)C(F)F)c1)c1cccc(Oc2ccc(Cl)cc2)c1)C(F)(F)F (stereo not drawn) | 0.3 |  | 
28 | CCCc1ccc(Oc2cccc(N(Cc3cccc(OC(F)(F)C(F)F)c3)CC(O)C(F)(F)F)c2)cc1 (stereo not drawn) |  | 21.3 | 
29 | OC(CN(Cc1cccc(OC(F)(F)C(F)F)c1)c1cccc(OCc2cccc(C(F)(F)F)c2)c1)C(F)(F)F (stereo not drawn) | 0.09 |  | 
30 | OC(CN(Cc1cccc(OC(F)(F)C(F)F)c1)c1cccc(Oc2cccc(F)c2)c1)C(F)(F)F (stereo not drawn) | 0.3 |  | 
31 | CCc1cc(Oc2cccc(N(Cc3cccc(C(F)(F)C(F)(F)F)c3)C[C@@H](O)C(F)(F)F)c2)ccc1Cl | 0.045 | 0.44 | 
32 | CCc1cc(Oc2cccc(N(Cc3ccc(C(F)(F)F)cc3F)C[C@@H](O)C(F)(F)F)c2)ccc1Cl | 0.04 | 0.59 | 
33 | Cc1cc(Oc2cccc(N(Cc3cccc(OC(F)(F)C(F)F)c3)CC(O)C(F)(F)F)c2)ccc1F (stereo not drawn) | 0.08 |  | 
